Data set [1] has as its target T1, Tyrosine-protein phosphatase non-receptor type 22 (Homo sapiens, UniProt Q9Y2R2).
T1 sequence (Q9Y2R2 whole entry): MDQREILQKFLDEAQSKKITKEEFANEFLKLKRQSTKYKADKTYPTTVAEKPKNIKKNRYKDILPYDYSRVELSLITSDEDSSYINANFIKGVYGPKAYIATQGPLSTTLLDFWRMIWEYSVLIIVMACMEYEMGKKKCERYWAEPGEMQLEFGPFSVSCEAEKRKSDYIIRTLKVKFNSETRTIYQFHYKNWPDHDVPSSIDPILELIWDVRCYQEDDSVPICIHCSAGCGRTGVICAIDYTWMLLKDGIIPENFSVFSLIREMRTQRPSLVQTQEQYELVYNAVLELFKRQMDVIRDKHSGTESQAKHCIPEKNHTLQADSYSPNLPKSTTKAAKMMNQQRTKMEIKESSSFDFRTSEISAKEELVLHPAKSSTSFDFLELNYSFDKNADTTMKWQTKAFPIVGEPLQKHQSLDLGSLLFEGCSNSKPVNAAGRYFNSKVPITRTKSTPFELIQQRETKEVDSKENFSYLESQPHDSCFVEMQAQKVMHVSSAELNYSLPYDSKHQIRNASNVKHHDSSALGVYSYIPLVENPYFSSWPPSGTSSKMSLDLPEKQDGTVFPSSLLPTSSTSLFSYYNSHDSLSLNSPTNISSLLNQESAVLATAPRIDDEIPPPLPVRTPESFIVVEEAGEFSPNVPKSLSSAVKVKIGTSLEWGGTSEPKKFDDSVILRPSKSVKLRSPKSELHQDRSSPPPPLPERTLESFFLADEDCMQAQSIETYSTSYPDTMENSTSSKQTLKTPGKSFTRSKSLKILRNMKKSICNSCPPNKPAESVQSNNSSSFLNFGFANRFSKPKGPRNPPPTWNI
Kind of data set: Inhibition of LYP (unknown origin) at 25 uM using pNPP as substrate relative to control.

The target in data set [2] is T2, Tyrosine-protein phosphatase YopH (Yersinia enterocolitica, UniProt P15273). As to the kind of experiment: Inhibition of Yersinia enterocolitica YopH. In short, it runs like this:
(§1)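 Inhibition of the PTP panel, run in three independent experiments. Values are the average of the individual means ± SD.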

For data set [3], the target named is T3, Low molecular weight protein-tyrosine phosphatase A (Mycobacterium tuberculosis, UniProt P9WIA1).
T3 sequence (P9WIA1 whole entry): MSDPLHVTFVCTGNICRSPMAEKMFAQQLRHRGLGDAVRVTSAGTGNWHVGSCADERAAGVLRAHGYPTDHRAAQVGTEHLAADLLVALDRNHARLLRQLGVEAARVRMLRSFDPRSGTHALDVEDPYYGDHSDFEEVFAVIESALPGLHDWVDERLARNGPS
As to the kind of experiment: Inhibition of Mycobacterium tuberculosis PtpA. In short, it runs like this: as §1

The nature of data set [4]: Selectivity index, ratio of IC50 for Yersinia enterocolitica YopH to IC50 for LYP (unknown origin) using pNPP as substrate.
In the next data set the test system is Yersinia enterocolitica. Kind of data set: Antibacterial activity against Yersinia enterocolitica assessed as inhibition of bacterial growth at 8 to 250 uM after 48 hrs relative to control. The class given is functional.
Data set [5] addresses T4, Tyrosine-protein phosphatase non-receptor type 1 (Homo sapiens, UniProt P18031).
T4 sequence (P18031 whole entry): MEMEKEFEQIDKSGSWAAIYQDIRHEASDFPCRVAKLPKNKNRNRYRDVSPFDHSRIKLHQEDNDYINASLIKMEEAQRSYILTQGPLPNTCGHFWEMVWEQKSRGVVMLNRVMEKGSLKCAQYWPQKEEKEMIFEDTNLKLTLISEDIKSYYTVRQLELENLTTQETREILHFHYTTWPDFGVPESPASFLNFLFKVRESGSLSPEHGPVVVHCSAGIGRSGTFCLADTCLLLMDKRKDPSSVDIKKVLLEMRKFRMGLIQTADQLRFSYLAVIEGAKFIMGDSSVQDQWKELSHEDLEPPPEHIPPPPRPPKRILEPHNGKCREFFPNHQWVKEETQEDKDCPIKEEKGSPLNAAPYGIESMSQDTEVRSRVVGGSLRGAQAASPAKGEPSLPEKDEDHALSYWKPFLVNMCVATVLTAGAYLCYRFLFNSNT
Kind of data set: Non-competitive inhibition of human PTP1B assessed as inhibition constant using varying level of pNPP as substrate by Lineweaver-Burk plot analysis.

Data set [6] deals with T5, Phosphotyrosine protein phosphatase (Mycobacterium tuberculosis, UniProt A0A045ISB3).
T5 sequence (A0A045ISB3 whole entry): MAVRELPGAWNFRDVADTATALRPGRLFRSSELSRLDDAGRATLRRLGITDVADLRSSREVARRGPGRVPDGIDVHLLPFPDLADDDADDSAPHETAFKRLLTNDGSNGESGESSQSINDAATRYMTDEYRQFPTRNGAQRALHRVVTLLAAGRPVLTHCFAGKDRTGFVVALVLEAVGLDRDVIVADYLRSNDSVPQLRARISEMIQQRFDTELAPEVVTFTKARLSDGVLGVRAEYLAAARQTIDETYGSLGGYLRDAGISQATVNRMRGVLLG
As to the kind of experiment: Competitive inhibition of Mycobacterium tuberculosis PtpB assessed as inhibition constant using varying level of pNPP as substrate by Lineweaver-Burk plot analysis.

Data set [7] can be described thus: Selectivity index, ratio of IC50 for PTP-PEST (unknown origin) to IC50 for LYP (unknown origin) using pNPP as substrate. To be noted: human.
The target in data set [8] is Tyrosine-protein phosphatase YopH (Yersinia enterocolitica) (UniProt P15273). As to the kind of experiment: Binding affinity of Yersinia enterocolitica YopH assessed as protein stabilization by measuring change in melting temperature by thermal denaturation assay. The essentials: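 YopH thermal denaturation profile recorded with and without ligand at 50 µM; melting temperature (Tm) compared between the two.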

Data set [9] addresses T3, Low molecular weight protein-tyrosine phosphatase A. As to the kind of experiment: Non-competitive inhibition of Mycobacterium tuberculosis PtpA assessed as inhibition constant using varying level of pNPP as substrate by Lineweaver-Burk plot analysis.
Data set [10] deals with T4, Tyrosine-protein phosphatase non-receptor type 1. As to the kind of experiment: Reversible inhibition of human PTP1B assessed as enzyme recovery activity by dilution assay relative to control. On the set-up: scale not given: the % may be the effect or the level left. The essentials: (§2)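 Reversibility tested by preincubation and dilution: enzyme preincubated with inhibitor, then diluted, and recovered phosphatase activity expressed as a percentage of control.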

Data set [11] deals with Tyrosine-protein phosphatase YopH (Yersinia enterocolitica) (UniProt P15273). As to the kind of experiment: Potency index, ratio of chicoric-acid IC50 to test compound IC50 for inhibition of Yersinia enterocolitica YopH.
Data set [12] concerns the target T6, Phosphotyrosine protein phosphatase (Mycobacterium tuberculosis) (UniProt A0A045ISB3).
T6 sequence (whole entry): T5 sequence (A0A045ISB3 whole entry)
As to the kind of experiment: Reversible inhibition of Mycobacterium tuberculosis PtpB assessed as enzyme recovery activity by dilution assay relative to control. Also on record: scale not given: the % may be the effect or the level left. The essentials: as §2

Data set [13] deals with T1, Tyrosine-protein phosphatase non-receptor type 22. As to the kind of experiment: Reversible inhibition of LYP (unknown origin) assessed as enzyme recovery activity by dilution assay relative to control. Also on record: scale not given: the % may be the effect or the level left. In short, it runs like this: as §2
For data set [14], the target named is T7, Low molecular weight protein-tyrosine phosphatase A (Mycobacterium tuberculosis) (UniProt P9WIA1).
T7 sequence (whole entry): T3 sequence (P9WIA1 whole entry)
As to the kind of experiment: Reversible inhibition of Mycobacterium tuberculosis PtpA assessed as enzyme recovery activity by dilution assay relative to control. On the set-up: scale not given: the % may be the effect or the level left. The essentials:
as §2

Data set [15] deals with T5, Phosphotyrosine protein phosphatase. Kind of data set: Inhibition of Mycobacterium tuberculosis PtpB. The essentials:
as §1

A short description of data set [16]: Selectivity index, ratio of IC50 for Mycobacterium tuberculosis PtpA to IC50 for LYP (unknown origin) using pNPP as substrate.
Data set [17] addresses T8, Tyrosine-protein phosphatase non-receptor type 12 (Homo sapiens, UniProt Q05209).
T8 sequence (Q05209 whole entry): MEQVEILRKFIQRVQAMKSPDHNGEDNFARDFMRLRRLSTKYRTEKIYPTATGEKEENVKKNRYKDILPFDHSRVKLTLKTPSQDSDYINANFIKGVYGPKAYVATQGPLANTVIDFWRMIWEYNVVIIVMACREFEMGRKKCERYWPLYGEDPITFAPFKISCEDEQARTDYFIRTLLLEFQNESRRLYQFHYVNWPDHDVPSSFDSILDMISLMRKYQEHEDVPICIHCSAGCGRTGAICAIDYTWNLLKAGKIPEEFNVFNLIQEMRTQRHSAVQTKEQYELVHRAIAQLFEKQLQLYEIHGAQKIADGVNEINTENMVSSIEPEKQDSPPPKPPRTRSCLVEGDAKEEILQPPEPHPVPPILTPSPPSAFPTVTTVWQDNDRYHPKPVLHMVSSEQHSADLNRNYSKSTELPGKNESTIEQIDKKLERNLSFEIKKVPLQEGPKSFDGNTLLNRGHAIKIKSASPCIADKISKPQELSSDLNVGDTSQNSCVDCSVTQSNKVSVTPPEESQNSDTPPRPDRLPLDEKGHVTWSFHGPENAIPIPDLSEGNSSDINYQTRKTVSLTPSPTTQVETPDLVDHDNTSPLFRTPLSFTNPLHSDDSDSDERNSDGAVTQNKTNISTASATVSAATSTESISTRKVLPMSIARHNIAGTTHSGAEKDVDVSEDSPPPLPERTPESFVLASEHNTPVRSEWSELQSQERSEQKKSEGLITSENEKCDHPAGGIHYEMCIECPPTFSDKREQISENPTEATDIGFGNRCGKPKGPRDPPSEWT
Kind of data set: Reversible inhibition of PTP-PEST (unknown origin) assessed as enzyme recovery activity by dilution assay relative to control. Also on record: scale not given: the % may be the effect or the level left. In short, it runs like this:
as §2

Data set [18] deals with T8, Tyrosine-protein phosphatase non-receptor type 12. As to the kind of experiment: Inhibition of PTP-PEST (unknown origin). In short, it runs like this: as §1
Data set [19] concerns the target T4, Tyrosine-protein phosphatase non-receptor type 1. Kind of data set: Inhibition of human PTP1B. In short, it runs like this:
as §1

The target of data set [20] is T2, Tyrosine-protein phosphatase YopH. Kind of data set: Non-competitive inhibition of Yersinia enterocolitica YopH assessed as inhibition constant using varying level of pNPP as substrate by Lineweaver-Burk plot analysis.
The target of data set [21] is T1, Tyrosine-protein phosphatase non-receptor type 22. Kind of data set: Competitive inhibition of LYP (unknown origin) assessed as inhibition constant using varying level of pNPP as substrate by Lineweaver-Burk plot analysis.
Data set [22] in a line: Selectivity index, ratio of IC50 for human PTP1B to IC50 for LYP (unknown origin) using pNPP as substrate.
Data set [23] concerns the target T8, Tyrosine-protein phosphatase non-receptor type 12. As to the kind of experiment: Competitive inhibition of PTP-PEST (unknown origin) assessed as inhibition constant using varying level of pNPP as substrate by Lineweaver-Burk plot analysis.
Data set [24] is described as follows: Selectivity index, ratio of IC50 for Mycobacterium tuberculosis PtpB to IC50 for LYP (unknown origin) using pNPP as substrate.
The target of data set [25] is Tyrosine-protein phosphatase YopH (Yersinia enterocolitica) (UniProt P15273). Kind of data set: Binding affinity of Yersinia enterocolitica YopH assessed as structural changes in protein by measuring emission spectra by fluorescence assay. The essentials: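 Intrinsic fluorescence emission spectrum of YopH (λmax 328 nm) recorded in the presence of ligand; quenching and any shift in λmax monitored as the read-out for structural change.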

The target is the same in data set [26]. Kind of data set: Irreversible inhibition of Yersinia enterocolitica YopH assessed as enzyme recovery activity by dilution assay relative to control. Also on record: scale not given: the % may be the effect or the level left. The essentials: as §2
For data set [27], the target named is T1, Tyrosine-protein phosphatase non-receptor type 22. Kind of data set: Inhibition of LYP (unknown origin) using pNPP as substrate.

Molecules are shown by their SMILES. Activity calls are given as the source filed them. The rule behind the calls is not given here.

Tyrosine-protein phosphatase YopH (Yersinia enterocolitica), sequence (P15273 whole entry): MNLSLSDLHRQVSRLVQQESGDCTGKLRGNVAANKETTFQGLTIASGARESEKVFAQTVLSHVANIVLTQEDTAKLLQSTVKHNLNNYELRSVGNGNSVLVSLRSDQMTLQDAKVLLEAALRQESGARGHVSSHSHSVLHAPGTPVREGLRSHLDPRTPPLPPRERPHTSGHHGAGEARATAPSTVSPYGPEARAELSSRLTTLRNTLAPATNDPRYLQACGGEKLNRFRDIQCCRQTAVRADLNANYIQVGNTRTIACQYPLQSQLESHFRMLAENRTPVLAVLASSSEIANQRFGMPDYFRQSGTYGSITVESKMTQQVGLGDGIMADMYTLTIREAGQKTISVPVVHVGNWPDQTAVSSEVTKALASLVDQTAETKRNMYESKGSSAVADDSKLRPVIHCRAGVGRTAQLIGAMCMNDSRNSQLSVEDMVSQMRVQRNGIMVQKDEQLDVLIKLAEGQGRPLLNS
T2 sequence (P15273 whole entry): as above

By inhibition is commonly meant the change of the read-out against control, counted positive when it falls. In turn, `O=C(O)c1ccc(/C=C/C(=O)c2cccc3ccccc23)cc1` gave an inhibition at 25 µM in [1] of 10.3%.
`O=C(O)c1ccc(/C=C/C(=O)c2ccc(F)cc2)cc1`: in data set [1], the inhibition at 25 µM is 11.4%.
Same read-out and setting: in the case of `O=C1COc2ccc(C(=O)/C=C/c3ccc(C(=O)O)cc3)cc2N1` it was 33.2%; in that of `COc1ccc(OC)c(C(=O)/C=C/c2ccc(C(=O)O)cc2)c1`, 15.8%; in that of `COc1ccccc1C(=O)/C=C/c1ccc(C(=O)O)cc1`, 13%.
As a reminder, the IC50 is the concentration that inhibits the measured activity by half. What is called Ki is a dissociation constant, usually derived from enzyme kinetics or from competition with a known ligand. A word on the ΔTm: it is the change in melting temperature against a reference sample. As for `O=C(O)c1ccc(/C=C/C(=O)c2cccc([N+](=O)[O-])c2)cc1`, the IC50 in [2] came out at 2.6 µM; in data set [3] it was 3 µM; in [15], 2.3 µM; in data set [18], 10.9 µM; in data set [19], 3.2 µM; in data set [27], 11.5 µM. Also, the Ratio IC50 in data set [4] came to 0.22; in data set [7] it was 0.94; in data set [11], 145; in [16], 0.26; in data set [22], 0.28; in data set [24], 0.19. In the data set with Yersinia enterocolitica, the “inhibition (INH)” value turned out to be 20%. For the same compound, the Ki in data set [5] was 1.4 µM; in [6] it was 0.4 µM; in data set [9], 0.8 µM; in data set [20] it was 1 µM; in data set [21], 1.9 µM; in [23], 1 µM. For the same compound, the ΔTm in [8] turned out to be 1.5 °C. Moreover, the Activity stood at 45% in [10]; 81% in data set [12]; 76% in [13]; 76% in [14]; 71% in data set [17]; 10% in data set [26]. In data set [1], the inhibition at 25 µM was found to be 57.9%. The result in [25] was inactive.
Compound `COc1cccc(C(=O)/C=C/c2ccc(C(=O)O)cc2)c1` came in with an inhibition at 25 µM in data set [1] of 6.8%.
Still for that read-out and setting: next, `O=C(O)c1ccc(/C=C/C(=O)c2cccc(O)c2)cc1`: 7.9%; `O=C(O)c1ccc(/C=C/C(=O)c2ccc(Br)cc2)cc1`: 15.7%; `COc1cc(OC)cc(C(=O)/C=C/c2ccc(C(=O)O)cc2)c1`: 4.6%.
